What was measured:
[1] = Tmax in Beagle dog plasma at 5 mg/kg, po via gavage by HPLC/MS analysis; assay type: ADME, organism-based, Canis lupus familiaris
[2] = Clearance in Sprague-Dawley rat at 5 mg/kg, iv by HPLC/MS analysis; assay type: ADME, organism-based; settings: in vivo
Method in brief: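 Female CD-1 mice, male SD rats and beagle dogs received 5 mg/kg either iv or by oral gavage. Vehicle was PEG 300/propylene glycol/water (55/25/20, pH 6). Blood was sampled and drug measured by HPLC-MS/MS.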

[3] = Terminal half life in Beagle dog at 5 mg/kg, iv by HPLC/MS analysis; assay type: ADME, organism-based, Canis lupus familiaris; settings: in vivo, read-out: beta t1/2 (converted)
Method in brief: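 Female CD-1 mice, male SD rats or beagle dogs given 5 mg/kg by iv injection or oral gavage. Formulation was PEG300/propylene glycol/water 55/25/20, pH 6. Blood samples analysed by HPLC–MS/MS; parameters include AUC0-inf extrapolated to infinity and terminal half-life.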

Plasmodium berghei [4] = test: Antimalarial activity against Plasmodium berghei infected in Swiss Webster mouse assessed as mouse survival rate at 3.7 mg/kg administered once daily via oral gavage for 4 consecutive days beginning 1 hr after infection measured on day 8 post infection relative to control; assay type: functional
Method in brief: (§1)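 P. berghei-infected erythrocytes taken from a previously infected mouse were injected intraperitoneally. Oral dosing, once daily for 4 consecutive days, began 1 h after infection, in polyethylene glycol 300/propylene glycol/water (55/25/20 by weight). Chloroquine at 30 mg/kg was the positive control, with a vehicle-only group. Percent survival was recorded daily from day 4 to day 20.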

Salmonella typhimurium [5] = test: Genotoxicity in Salmonella typhimurium TA98 assessed as number of revertants per plate at 5 ug/plate in absence of rat liver S9 fraction by Ames test (reference value: 14 +/- 6); assay type: toxicity; settings: salmonella enterica subsp. enterica serovar typhimurium
Salmonella typhimurium [6] = test: Genotoxicity in Salmonella typhimurium TA98 assessed as number of revertants per plate at 150 ug/plate in presence of rat liver S9 fraction by Ames test (reference value: 19 +/- 8); assay type: toxicity; settings: salmonella enterica subsp. enterica serovar typhimurium
Salmonella typhimurium [7] = test: Genotoxicity in Salmonella typhimurium TA100 assessed as number of revertants per plate at 15 ug/plate in absence of rat liver S9 fraction by Ames test (reference value: 154 +/- 9); assay type: toxicity; settings: salmonella enterica subsp. enterica serovar typhimurium
Salmonella typhimurium [8] = test: Genotoxicity in Salmonella typhimurium TA100 assessed as number of revertants per plate at 15 ug/plate in presence of rat liver S9 fraction by Ames test (reference value: 141 +/- 1); assay type: toxicity; settings: salmonella enterica subsp. enterica serovar typhimurium
Salmonella typhimurium [9] = test: Genotoxicity in Salmonella typhimurium TA1535 assessed as number of revertants per plate at 1.5 ug/plate in absence of rat liver S9 fraction by Ames test (reference value: 10 +/- 3); assay type: toxicity; settings: salmonella enterica subsp. enterica serovar typhimurium
Salmonella typhimurium [10] = test: Genotoxicity in Salmonella typhimurium TA1535 assessed as number of revertants per plate at 150 ug/plate in absence of rat liver S9 fraction by Ames test (reference value: 10 +/- 3); assay type: toxicity; settings: salmonella enterica subsp. enterica serovar typhimurium
Salmonella typhimurium [11] = test: Genotoxicity in Salmonella typhimurium TA1537 assessed as number of revertants per plate at 1500 ug/plate in absence of rat liver S9 fraction by Ames test (reference value: 19 +/- 9); assay type: toxicity; settings: salmonella enterica subsp. enterica serovar typhimurium
Salmonella typhimurium [12] = test: Genotoxicity in Salmonella typhimurium TA1537 assessed as number of revertants per plate at 15 ug/plate in presence of rat liver S9 fraction by Ames test (reference value: 11 +/- 4); assay type: toxicity; settings: salmonella enterica subsp. enterica serovar typhimurium
Salmonella typhimurium [13] = test: Genotoxicity in Salmonella typhimurium TA1537 assessed as number of revertants per plate at 50 ug/plate in presence of rat liver S9 fraction by Ames test (reference value: 11 +/- 4); assay type: toxicity; settings: salmonella enterica subsp. enterica serovar typhimurium
Escherichia coli = test: Genotoxicity in Escherichia coli WP2uvrA assessed as number of revertants per plate at 1.5 ug/plate in absence of rat liver S9 fraction by Ames test (reference value: 45 +/- 9); assay type: toxicity
Lymphocyte [14] = test: Genotoxicity in human lymphocytes assessed as replication index at 80 ug/mL after 3 hrs in absence of rat liver S9 fraction by micronucleus assay relative to control; assay type: toxicity, cell-based
Method in brief: (§2)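 Human lymphocytes exposed for 3 h with or without rat liver S9, or 28 h without S9, with 1% DMSO as vehicle control. Replication index = (binucleated + 2 × multinucleated cells)/total cells. Cytotoxicity (%) = 100 − (RI treated/RI vehicle) × 100.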

Lymphocyte [15] = test: Genotoxicity in human lymphocytes assessed as replication index at 355.15 ug/mL after 3 hrs in absence of rat liver S9 fraction by micronucleus assay relative to control; assay type: toxicity, cell-based; method in brief: as §2
Lymphocyte [16] = test: Genotoxicity in human lymphocytes assessed as replication index at 160 ug/mL after 28 hrs in absence of rat liver S9 fraction by micronucleus assay relative to control; assay type: toxicity, cell-based; method in brief: as §2
Lymphocyte [17] = test: Genotoxicity in human lymphocytes assessed as increase in frequency of micronucleated cells at 80 ug/mL after 3 hrs in absence of rat liver S9 fraction by micronucleus assay (reference value: 0.99%); assay type: toxicity, cell-based
Lymphocyte [18] = test: Genotoxicity in human lymphocytes assessed as increase in frequency of micronucleated cells at 160 ug/mL after 28 hrs in absence of rat liver S9 fraction by micronucleus assay (reference value: 0.74%); assay type: toxicity, cell-based
Lymphocyte [19] = test: Genotoxicity in human lymphocytes assessed as increase in frequency of micronucleated cells at 355.15 ug/mL after 28 hrs in absence of rat liver S9 fraction by micronucleus assay (reference value: 0.74%); assay type: toxicity, cell-based
Rattus norvegicus [20] = test: Genotoxicity in rat assessed as change in polychromatic erythrocytes in bone marrow at 500 mg/kg administered via oral gavage measured after 24 hrs post dose by micronucleus assay relative to control; assay type: toxicity, organism-based; settings: in vivo
Rattus norvegicus [21] = test: Genotoxicity in rat assessed as micronucleated polychromatic erythrocytes in bone marrow at 1000 mg/kg administered via oral gavage measured after 24 hrs post dose by micronucleus assay (reference value: 0.07 +/- 0.05%); assay type: toxicity, organism-based; settings: in vivo
Plasmodium berghei [22] = test: Antimalarial activity against Plasmodium berghei infected in Swiss Webster mouse assessed as mouse survival rate at 3 mg/kg administered once daily via oral gavage for 4 consecutive days beginning 1 hr after infection measured on day 6 post infection relative to control; assay type: functional; method in brief: as §1
Plasmodium berghei [23] = test: Antimalarial activity against Plasmodium berghei infected in Swiss Webster mouse assessed as mouse survival rate at 1 mg/kg administered once daily via oral gavage for 4 consecutive days beginning 1 hr after infection measured on day 8 post infection relative to control; assay type: functional
Method in brief: (§3)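 Mice given an intraperitoneal injection of P. berghei-infected erythrocytes taken from a previously infected animal. Oral dosing once daily for 4 consecutive days, starting 1 h after infection. Vehicle: polyethylene glycol 300/propylene glycol/water (weight ratio 55/25/20). Percent survival recorded daily from day 4 to day 20. Chloroquine 30 mg/kg and vehicle-only groups served as controls.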

Plasmodium berghei [24] = test: Antimalarial activity against Plasmodium berghei infected in Swiss Webster mouse assessed as mouse survival rate at 0.3 mg/kg administered once daily via oral gavage for 4 consecutive days beginning 1 hr after infection measured on day 8 post infection relative to control; assay type: functional; method in brief: as §3
Plasmodium berghei [25] = test: Antimalarial activity against Plasmodium berghei infected in Swiss Webster mouse assessed as mouse survival rate at 11 mg/kg administered once daily via oral gavage for 4 consecutive days beginning 1 hr after infection measured on day 11 post infection relative to control; assay type: functional; method in brief: as §3

Cc1c(Oc2cnc(C(=O)N3CC(C)(O)C3)cn2)ccc2c1B(O)OC2
Tmax [1]: 1.2 h | clearance [2]: 3.88 mL/min/kg | half-life [3]: 6.9 h | survival at 3.7 mg/kg (Plasmodium berghei [4]): 0% | Activity (Salmonella typhimurium [5]): 12 | Activity (Salmonella typhimurium [6]): 10 | Activity (Salmonella typhimurium [7]): 126 | Activity (Salmonella typhimurium [8]): 149 | Activity (Salmonella typhimurium [9]): 12 | Activity (Salmonella typhimurium [10]): 8 | Activity (Salmonella typhimurium [11]): 10 | Activity (Salmonella typhimurium [12]): 9 | Activity (Salmonella typhimurium [13]): 9 | Activity (Escherichia coli): 40 | Activity (Lymphocyte [14]): 3% | Activity (Lymphocyte [15]): 7% | Activity (Lymphocyte [16]): 13% | Activity (Lymphocyte [17]): 0.81% | Activity (Lymphocyte [18]): 0.89% | Activity (Lymphocyte [19]): 0.95% | Activity (Rattus norvegicus [20]): -4% | Activity (Rattus norvegicus [21]): 0.08%

Cc1c(Oc2cnc(C(=O)NC(C)CO)cn2)ccc2c1B(O)OC2 (stereo unspecified)
survival at 3 mg/kg (Plasmodium berghei [22]): 60% | survival at 1 mg/kg (Plasmodium berghei [23]): 0% | survival at 0.3 mg/kg (Plasmodium berghei [24]): 0%

Cc1c(Oc2cnc(C(=O)N3CC(O)(C(C)C)C3)cn2)ccc2c1B(O)OC2
survival at 11 mg/kg (Plasmodium berghei [25]): 20%

— ChEMBL document CHEMBL4038305, “Benzoxaborole Antimalarial Agents. Part 5. Lead Optimization of Novel Amide Pyrazinyloxy Benzoxaboroles and Identification of a Preclinical Candidate” (J Med Chem, 2017)
